Reference: paper PMC3703919 (Clinical cancer research : an official journal of the …, 2009)

How the values were obtained:
[1] = Pharmacokinetics: plasma Ang-; format: in vivo, human
[2] = system: patients with advanced solid tumors; test: Phase I dose escalation: toxicity assessment; format: in vivo, human
In short: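 Cohorts of three started at 100 μg/kg s.c. daily ×5 per 21-d cycle, with planned levels of 100–1,000 μg/kg. One DLT expanded a cohort to six. DLT was grade ≥3 toxicity at least possibly treatment-related, and MTD allowed ≤1/6 with DLT. Exam and labs ran weekly in cycle 1, then on day 1 of later cycles, graded by CTCAE v3.0.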

[3] = 18 patients, 100-700 μg/kg s.c. daily x5 every 21 d, CTCAE v3.0, count

CC[C@H](C)[C@H](NC(=O)[C@H](Cc1ccc(O)cc1)NC(=O)[C@@H](NC(=O)[C@H](CCCNC(=N)N)NC(=O)[C@@H](N)CC(=O)O)C(C)C)C(=O)N[C@@H](Cc1c[nH]cn1)C(=O)N1CCC[C@H]1C(=O)O [Ang-(1-7), Angiotensin-(1-7)]
Tmax ([1]; human, sc): 1 h
dose-dependent increases in drug exposure ([1]; s.c. 100-700 μg/kg, RIA): observed only at the highest dose level
SAE possibly related to Ang-(1-7) ([2]; 400 μg/kg, one patient with metastatic pancreatic cancer, first cycle): grade 3 deep vein thrombosis
dose-limiting toxicities encountered ([2]; 700 μg/kg dose): stroke (grade 4) and reversible cranial neuropathy (grade 3)
Cerebrovascular ischemia, grade 2, adverse events at least possibly related to treatment [2, 3]: 0
Cerebrovascular ischemia, grade 3, adverse events at least possibly related to treatment [2, 3]: 0
Cerebrovascular ischemia, grade 4, adverse events at least possibly related to treatment [2, 3]: 1
Cerebrovascular ischemia, total, adverse events at least possibly related to treatment [2, 3]: 1
Fatigue, grade 2, adverse events at least possibly related to treatment [2, 3]: 2
Fatigue, grade 3, adverse events at least possibly related to treatment [2, 3]: 0
Fatigue, grade 4, adverse events at least possibly related to treatment [2, 3]: 0
Fatigue, total, adverse events at least possibly related to treatment [2, 3]: 2
Gingival regression, grade 2, adverse events at least possibly related to treatment [2, 3]: 1
Gingival regression, grade 3, adverse events at least possibly related to treatment [2, 3]: 0
Gingival regression, grade 4, adverse events at least possibly related to treatment [2, 3]: 0
Gingival regression, total, adverse events at least possibly related to treatment [2, 3]: 1
Hypocalcemia, grade 2, adverse events at least possibly related to treatment [2, 3]: 1
Hypocalcemia, grade 3, adverse events at least possibly related to treatment [2, 3]: 0
Hypocalcemia, grade 4, adverse events at least possibly related to treatment [2, 3]: 0
Hypocalcemia, total, adverse events at least possibly related to treatment [2, 3]: 1
Muscle weakness, grade 2, adverse events at least possibly related to treatment [2, 3]: 1
Muscle weakness, grade 3, adverse events at least possibly related to treatment [2, 3]: 0
Muscle weakness, grade 4, adverse events at least possibly related to treatment [2, 3]: 0
Muscle weakness, total, adverse events at least possibly related to treatment [2, 3]: 1
Musculoskeletal pain, grade 2, adverse events at least possibly related to treatment [2, 3]: 2
Musculoskeletal pain, grade 3, adverse events at least possibly related to treatment [2, 3]: 0
Musculoskeletal pain, grade 4, adverse events at least possibly related to treatment [2, 3]: 0
Musculoskeletal pain, total, adverse events at least possibly related to treatment [2, 3]: 2
Neuropathy, cranial, grade 2, adverse events at least possibly related to treatment [2, 3]: 0
Neuropathy, cranial, grade 3, adverse events at least possibly related to treatment [2, 3]: 1
Neuropathy, cranial, grade 4, adverse events at least possibly related to treatment [2, 3]: 0
Neuropathy, cranial, total, adverse events at least possibly related to treatment [2, 3]: 1
Orthostasis, grade 2, adverse events at least possibly related to treatment [2, 3]: 1
Orthostasis, grade 3, adverse events at least possibly related to treatment [2, 3]: 0
Orthostasis, grade 4, adverse events at least possibly related to treatment [2, 3]: 0
Orthostasis, total, adverse events at least possibly related to treatment [2, 3]: 1
Thrombosis/thrombus/embolism, grade 2, adverse events at least possibly related to treatment [2, 3]: 0
Thrombosis/thrombus/embolism, grade 3, adverse events at least possibly related to treatment [2, 3]: 1
Thrombosis/thrombus/embolism, grade 4, adverse events at least possibly related to treatment [2, 3]: 0
Thrombosis/thrombus/embolism, total, adverse events at least possibly related to treatment [2, 3]: 1
hematologic toxicity ([2]; all dose levels 100-700 μg/kg, 18 patients): No hematologic toxicity was observed
bleeding complications or episodes of hypertension ([2]; all dose levels, 18 patients): No bleeding complications or episodes of hypertension were observed
patients with mild muscle cramps ([2]; all dose levels, 18 patients): three
treatment-related deaths ([2]; all dose levels, 18 patients): no treatment-related deaths
recommended phase II dose ([2]; s.c. once daily for 5 consecutive days on a 3-week cycle): 0.4 mg/kg
